Tests used:
[1] = molecular target: Serine/threonine-protein kinase PLK3 (Homo sapiens) (UniProt Q9H4B4); assay: Inhibition of PLK3 at 1 uM
[2] = molecular target: Casein kinase I isoform epsilon (Homo sapiens) (UniProt P49674); assay: Inhibition of CSNK1E at 1 uM
Summary of the method: (§1)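 Single-concentration screen using Ambit Bioscience KINOMEscan technology across a panel of 250–400 kinases. Per-kinase inhibition from this screen was summarized as S(90), the fraction of kinases inhibited by more than 90%.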

[3] = molecular target: T1, Muscle, skeletal receptor tyrosine-protein kinase (Homo sapiens) (UniProt O15146); assay: Inhibition of MUSK at 1 uM
T1 sequence (whole entry): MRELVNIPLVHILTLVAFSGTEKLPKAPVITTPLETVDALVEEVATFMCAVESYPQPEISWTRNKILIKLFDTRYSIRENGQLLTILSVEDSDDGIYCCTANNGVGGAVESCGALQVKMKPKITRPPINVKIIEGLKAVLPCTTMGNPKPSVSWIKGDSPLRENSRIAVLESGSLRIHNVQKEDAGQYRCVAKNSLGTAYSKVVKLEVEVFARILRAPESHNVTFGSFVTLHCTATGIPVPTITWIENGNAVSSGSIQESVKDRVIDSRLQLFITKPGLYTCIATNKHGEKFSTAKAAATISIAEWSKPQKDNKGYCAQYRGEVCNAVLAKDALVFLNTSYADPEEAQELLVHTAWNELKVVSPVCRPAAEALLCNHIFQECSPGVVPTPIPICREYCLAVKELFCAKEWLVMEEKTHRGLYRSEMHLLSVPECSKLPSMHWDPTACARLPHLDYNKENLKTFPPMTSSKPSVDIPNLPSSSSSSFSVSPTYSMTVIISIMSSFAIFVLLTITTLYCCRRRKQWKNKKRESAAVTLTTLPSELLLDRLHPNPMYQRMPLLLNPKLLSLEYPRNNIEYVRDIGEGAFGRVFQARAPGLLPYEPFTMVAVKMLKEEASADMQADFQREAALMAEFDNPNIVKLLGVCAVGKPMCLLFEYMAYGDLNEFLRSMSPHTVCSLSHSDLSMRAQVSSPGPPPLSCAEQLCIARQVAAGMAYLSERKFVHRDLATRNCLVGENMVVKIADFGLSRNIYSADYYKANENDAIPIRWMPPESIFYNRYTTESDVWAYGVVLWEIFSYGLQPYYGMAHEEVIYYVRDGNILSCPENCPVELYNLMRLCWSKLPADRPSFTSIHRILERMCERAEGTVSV

[4] = tested on: Mast/stem cell growth factor receptor Kit (Homo sapiens), P10721 [V559D]; assay: Inhibition of KIT V559D mutant at 1 uM
Summary of the method: (§2)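 Single-concentration screen on the Ambit KINOMEscan platform, run against a panel of 250–400 kinases. Per-kinase inhibition was also summarized as S(90), the fraction of kinases inhibited by more than 90%.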

[5] = molecular target: STE20/SPS1-related proline-alanine-rich protein kinase (Homo sapiens) (UniProt Q9UEW8); assay: Inhibition of STK39 at 1 uM
[6] = molecular target: Mitogen-activated protein kinase 10 (Homo sapiens) (UniProt P53779); assay: Inhibition of JNK3 at 1 uM; summary of the method: as §2
[7] = tested on: Mast/stem cell growth factor receptor Kit (Homo sapiens), P10721 [D816V]; assay: Inhibition of KIT D816V mutant at 1 uM; summary of the method: as §2
[8] = molecular target: Calcium/calmodulin-dependent protein kinase type II subunit delta (Homo sapiens) (UniProt Q13557); assay: Inhibition of CAMK2D at 1 uM
Summary of the method: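 Ambit KINOMEscan screen at a single concentration across a 250–400 kinase panel, recorded as percent inhibition. Selectivity was expressed as S(90), the fraction of kinases inhibited >90%.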

[9] = molecular target: Mitogen-activated protein kinase kinase kinase 1 (Homo sapiens) (UniProt Q13233); assay: Inhibition of MAP3K1 at 1 uM
[10] = molecular target: T2, Dual specificity mitogen-activated protein kinase kinase 3 (Homo sapiens) (UniProt P46734); assay: Inhibition of MEK3 at 1 uM
T2 sequence (whole entry): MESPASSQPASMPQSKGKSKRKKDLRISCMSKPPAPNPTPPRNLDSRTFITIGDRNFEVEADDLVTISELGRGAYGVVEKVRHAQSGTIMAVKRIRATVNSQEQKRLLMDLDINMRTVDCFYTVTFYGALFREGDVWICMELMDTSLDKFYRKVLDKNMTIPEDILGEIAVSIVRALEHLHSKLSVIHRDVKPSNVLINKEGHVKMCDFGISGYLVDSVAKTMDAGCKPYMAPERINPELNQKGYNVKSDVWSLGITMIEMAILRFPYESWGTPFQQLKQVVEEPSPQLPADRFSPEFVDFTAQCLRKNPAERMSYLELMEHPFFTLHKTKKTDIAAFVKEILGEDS

[11] = molecular target: Receptor tyrosine-protein kinase erbB-2 (Homo sapiens) (UniProt P04626); assay: Inhibition of ERBB2 at 1 uM; summary of the method: as §1
[12] = molecular target: T3, Serine/threonine-protein kinase TAO1 (Homo sapiens) (UniProt Q7L7X3); assay: Inhibition of TAO1 at 1 uM
T3 sequence (whole entry): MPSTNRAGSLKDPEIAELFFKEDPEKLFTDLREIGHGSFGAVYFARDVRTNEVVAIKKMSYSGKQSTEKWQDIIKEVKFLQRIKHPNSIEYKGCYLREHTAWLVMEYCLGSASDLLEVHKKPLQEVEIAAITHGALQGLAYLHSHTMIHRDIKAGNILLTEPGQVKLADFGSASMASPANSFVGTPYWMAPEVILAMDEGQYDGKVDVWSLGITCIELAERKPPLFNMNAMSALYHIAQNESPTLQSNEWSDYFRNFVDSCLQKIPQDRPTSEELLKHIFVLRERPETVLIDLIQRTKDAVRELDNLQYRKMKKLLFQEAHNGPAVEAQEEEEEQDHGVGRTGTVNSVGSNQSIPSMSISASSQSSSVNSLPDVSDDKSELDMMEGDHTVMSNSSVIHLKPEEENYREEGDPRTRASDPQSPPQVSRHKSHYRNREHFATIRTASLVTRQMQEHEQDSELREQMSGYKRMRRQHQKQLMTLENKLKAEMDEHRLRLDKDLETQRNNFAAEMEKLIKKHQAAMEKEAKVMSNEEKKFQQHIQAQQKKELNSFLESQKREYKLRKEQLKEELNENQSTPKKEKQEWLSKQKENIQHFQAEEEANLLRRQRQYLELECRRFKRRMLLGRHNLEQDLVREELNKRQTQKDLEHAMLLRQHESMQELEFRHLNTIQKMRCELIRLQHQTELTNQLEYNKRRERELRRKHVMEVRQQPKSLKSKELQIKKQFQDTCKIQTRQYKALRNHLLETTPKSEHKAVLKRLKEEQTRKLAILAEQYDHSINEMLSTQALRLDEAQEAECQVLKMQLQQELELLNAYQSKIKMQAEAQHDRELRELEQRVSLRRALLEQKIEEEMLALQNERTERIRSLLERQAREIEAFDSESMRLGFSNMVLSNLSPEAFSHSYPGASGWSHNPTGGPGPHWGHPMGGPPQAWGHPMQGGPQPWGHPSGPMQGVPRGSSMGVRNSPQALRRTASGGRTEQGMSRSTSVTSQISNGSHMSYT

Sequence of Mitogen-activated protein kinase kinase kinase 1 (Homo sapiens) (Q13233 whole entry): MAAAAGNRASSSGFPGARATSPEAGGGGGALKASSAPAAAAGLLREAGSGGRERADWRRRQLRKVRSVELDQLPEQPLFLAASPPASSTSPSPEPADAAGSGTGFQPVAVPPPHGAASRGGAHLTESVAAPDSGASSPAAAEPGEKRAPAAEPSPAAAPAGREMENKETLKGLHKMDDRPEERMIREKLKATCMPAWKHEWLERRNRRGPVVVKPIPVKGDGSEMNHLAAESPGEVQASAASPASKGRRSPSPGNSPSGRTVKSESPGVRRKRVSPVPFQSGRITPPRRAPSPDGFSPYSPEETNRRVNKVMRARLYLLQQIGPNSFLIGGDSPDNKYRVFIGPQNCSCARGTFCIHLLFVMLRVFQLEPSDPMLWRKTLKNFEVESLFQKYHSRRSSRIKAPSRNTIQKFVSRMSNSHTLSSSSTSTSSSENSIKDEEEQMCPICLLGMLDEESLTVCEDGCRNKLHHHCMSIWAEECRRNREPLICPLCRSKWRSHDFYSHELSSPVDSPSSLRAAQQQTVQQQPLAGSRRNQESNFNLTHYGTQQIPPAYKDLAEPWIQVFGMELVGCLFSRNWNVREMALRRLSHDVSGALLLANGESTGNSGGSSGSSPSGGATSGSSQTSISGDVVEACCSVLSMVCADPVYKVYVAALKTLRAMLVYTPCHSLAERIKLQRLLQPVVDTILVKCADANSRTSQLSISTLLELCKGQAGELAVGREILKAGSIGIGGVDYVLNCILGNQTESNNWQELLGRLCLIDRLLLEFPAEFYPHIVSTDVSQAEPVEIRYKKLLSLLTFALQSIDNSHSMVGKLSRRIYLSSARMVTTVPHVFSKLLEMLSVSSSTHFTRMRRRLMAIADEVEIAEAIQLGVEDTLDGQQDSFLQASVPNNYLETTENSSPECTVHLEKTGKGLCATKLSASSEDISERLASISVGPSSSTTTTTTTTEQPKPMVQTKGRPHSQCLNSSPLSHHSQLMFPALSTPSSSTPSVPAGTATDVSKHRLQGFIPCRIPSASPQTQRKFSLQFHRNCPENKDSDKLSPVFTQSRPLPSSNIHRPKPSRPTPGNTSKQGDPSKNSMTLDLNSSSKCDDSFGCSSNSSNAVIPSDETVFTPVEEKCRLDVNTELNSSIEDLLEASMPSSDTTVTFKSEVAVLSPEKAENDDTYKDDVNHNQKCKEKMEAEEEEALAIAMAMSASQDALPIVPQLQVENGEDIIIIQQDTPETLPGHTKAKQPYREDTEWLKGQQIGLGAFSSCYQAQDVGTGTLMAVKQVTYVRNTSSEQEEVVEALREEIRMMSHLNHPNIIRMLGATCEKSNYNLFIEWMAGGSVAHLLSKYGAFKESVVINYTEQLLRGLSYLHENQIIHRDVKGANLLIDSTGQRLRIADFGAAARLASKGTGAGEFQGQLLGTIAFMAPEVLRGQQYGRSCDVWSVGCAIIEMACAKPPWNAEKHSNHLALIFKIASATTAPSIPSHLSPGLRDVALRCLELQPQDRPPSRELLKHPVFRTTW
Sequence of Mast/stem cell growth factor receptor Kit (Homo sapiens), P10721 [D816V] (P10721 whole entry D816V): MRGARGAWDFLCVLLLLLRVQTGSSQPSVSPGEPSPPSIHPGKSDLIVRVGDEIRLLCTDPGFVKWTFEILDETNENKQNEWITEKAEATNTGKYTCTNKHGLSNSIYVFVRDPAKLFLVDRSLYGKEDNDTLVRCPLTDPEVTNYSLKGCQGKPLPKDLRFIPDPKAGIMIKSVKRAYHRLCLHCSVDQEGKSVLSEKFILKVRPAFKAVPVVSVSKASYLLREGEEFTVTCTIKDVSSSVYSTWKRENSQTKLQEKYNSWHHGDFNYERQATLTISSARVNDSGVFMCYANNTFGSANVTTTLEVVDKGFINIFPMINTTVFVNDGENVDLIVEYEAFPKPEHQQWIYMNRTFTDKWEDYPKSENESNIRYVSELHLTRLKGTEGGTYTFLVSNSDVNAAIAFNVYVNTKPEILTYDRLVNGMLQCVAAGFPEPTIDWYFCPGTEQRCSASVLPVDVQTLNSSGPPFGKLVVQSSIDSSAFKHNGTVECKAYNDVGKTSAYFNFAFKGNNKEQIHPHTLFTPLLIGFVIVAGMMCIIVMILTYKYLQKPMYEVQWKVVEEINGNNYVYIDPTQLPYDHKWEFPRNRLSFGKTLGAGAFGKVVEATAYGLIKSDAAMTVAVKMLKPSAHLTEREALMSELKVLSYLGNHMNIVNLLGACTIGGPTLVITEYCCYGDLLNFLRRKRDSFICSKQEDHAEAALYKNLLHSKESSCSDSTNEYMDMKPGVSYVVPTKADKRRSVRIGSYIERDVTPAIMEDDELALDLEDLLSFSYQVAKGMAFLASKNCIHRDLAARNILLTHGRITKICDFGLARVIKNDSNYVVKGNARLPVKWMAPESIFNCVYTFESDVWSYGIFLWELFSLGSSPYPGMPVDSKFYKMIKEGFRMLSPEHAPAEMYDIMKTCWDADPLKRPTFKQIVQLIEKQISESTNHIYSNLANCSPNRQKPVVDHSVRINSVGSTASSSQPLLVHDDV
Sequence of Calcium/calmodulin-dependent protein kinase type II subunit delta (Homo sapiens) (Q13557 whole entry): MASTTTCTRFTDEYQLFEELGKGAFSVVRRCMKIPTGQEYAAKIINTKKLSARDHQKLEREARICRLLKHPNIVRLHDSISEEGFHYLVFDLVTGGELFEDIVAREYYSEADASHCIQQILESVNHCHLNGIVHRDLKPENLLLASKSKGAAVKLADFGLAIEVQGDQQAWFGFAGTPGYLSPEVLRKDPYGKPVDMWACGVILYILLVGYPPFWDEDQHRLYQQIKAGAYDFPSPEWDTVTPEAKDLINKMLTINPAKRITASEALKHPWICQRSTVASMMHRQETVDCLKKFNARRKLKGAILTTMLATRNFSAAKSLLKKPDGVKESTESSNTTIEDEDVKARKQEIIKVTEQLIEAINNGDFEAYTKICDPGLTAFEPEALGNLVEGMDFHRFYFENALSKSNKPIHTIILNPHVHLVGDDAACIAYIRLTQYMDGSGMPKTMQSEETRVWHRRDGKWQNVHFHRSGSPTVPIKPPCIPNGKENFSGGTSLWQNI
Sequence of Receptor tyrosine-protein kinase erbB-2 (Homo sapiens) (P04626 whole entry): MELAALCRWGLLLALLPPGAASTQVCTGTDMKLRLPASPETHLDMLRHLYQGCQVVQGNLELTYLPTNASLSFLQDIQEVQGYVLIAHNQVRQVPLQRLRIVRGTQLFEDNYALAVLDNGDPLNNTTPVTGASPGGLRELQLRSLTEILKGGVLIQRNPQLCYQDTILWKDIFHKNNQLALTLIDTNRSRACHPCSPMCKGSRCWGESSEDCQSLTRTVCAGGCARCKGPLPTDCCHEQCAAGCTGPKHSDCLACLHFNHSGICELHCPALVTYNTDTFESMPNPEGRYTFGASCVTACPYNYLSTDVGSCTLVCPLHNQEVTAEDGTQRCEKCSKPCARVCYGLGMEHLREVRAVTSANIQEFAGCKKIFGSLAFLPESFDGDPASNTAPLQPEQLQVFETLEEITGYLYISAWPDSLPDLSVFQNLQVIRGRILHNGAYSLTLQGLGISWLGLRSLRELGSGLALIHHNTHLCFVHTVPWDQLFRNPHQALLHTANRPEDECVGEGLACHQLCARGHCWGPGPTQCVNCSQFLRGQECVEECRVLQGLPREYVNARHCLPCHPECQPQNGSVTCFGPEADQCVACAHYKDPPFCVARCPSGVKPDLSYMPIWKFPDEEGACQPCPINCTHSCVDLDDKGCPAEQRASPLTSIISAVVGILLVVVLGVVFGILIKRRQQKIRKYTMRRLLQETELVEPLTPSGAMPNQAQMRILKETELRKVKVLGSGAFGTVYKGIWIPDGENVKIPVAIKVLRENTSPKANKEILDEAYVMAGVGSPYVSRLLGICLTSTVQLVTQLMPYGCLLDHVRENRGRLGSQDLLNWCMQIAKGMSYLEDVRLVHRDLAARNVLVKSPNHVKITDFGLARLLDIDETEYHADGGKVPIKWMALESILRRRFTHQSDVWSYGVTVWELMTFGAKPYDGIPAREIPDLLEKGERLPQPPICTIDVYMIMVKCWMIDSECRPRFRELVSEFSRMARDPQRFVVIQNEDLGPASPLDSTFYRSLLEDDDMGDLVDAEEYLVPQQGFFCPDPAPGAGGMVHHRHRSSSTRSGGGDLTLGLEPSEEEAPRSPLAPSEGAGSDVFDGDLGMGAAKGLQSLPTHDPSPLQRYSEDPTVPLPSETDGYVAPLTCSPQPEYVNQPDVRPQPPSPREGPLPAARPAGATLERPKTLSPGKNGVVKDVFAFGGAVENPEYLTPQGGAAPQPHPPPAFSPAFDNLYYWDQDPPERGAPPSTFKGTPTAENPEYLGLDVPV
Sequence of Casein kinase I isoform epsilon (Homo sapiens) (P49674 whole entry, looked up, canonical isoform): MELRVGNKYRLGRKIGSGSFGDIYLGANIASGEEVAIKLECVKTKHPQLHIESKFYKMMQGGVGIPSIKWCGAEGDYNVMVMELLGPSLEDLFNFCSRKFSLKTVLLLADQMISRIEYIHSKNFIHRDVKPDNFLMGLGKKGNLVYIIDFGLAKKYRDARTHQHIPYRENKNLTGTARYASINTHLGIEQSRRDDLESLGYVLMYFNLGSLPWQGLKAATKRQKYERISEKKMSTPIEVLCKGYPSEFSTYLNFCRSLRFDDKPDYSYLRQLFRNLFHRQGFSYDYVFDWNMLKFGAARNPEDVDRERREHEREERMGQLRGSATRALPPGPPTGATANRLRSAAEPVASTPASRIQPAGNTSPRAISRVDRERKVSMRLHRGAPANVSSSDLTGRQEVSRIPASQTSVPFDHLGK
Sequence of Mast/stem cell growth factor receptor Kit (Homo sapiens), P10721 [V559D] (P10721 whole entry V559D): as the sequence (P10721 whole entry D816V) above, with V559D, V816D counted along it

Row | Structure (SMILES) | inhibition [1] [%] | inhibition [2] [%] | inhibition [3] [%] | inhibition [4] [%] | inhibition [5] [%] | inhibition [6] [%] | inhibition [7] [%] | inhibition [8] [%] | inhibition [9] [%] | inhibition [10] [%] | inhibition [11] [%] | inhibition [12] [%]
1 | CN1CCN(c2ccc(-c3cnc4c(c3)N(Cc3cc(Cl)ccc3Cl)CCN4)cn2)CC1 | < 50 | < 50 | < 50 | 82 | < 50 | < 50 | < 50 | < 50 | < 50 | < 50 | < 50 | < 50
2 | CN1CCN(c2ccc(-c3cnc4c(c3)N(Cc3cc(Cl)ccc3C(F)(F)F)CCN4)cn2)CC1 | < 50 | < 50 | < 50 | < 50 | < 50 | < 50 | < 50 | < 50 | < 50 | < 50 | < 50 | < 50
3 | FC(F)(F)c1ccc(Cl)cc1CN1CCNc2ncc(-c3ccnc(N4CCNCC4)c3)cc21 | < 50 | < 50 | < 50 | 97 | < 50 | < 50 | 76 | < 50 | < 50 | < 50 | < 50 | < 50
4 | CC(=O)N1CCN(c2cc(-c3cnc4c(c3)N(Cc3cc(Cl)ccc3C(F)(F)F)CCN4)ccn2)CC1 | < 50 | < 50 | < 50 | < 50 | < 50 | < 50 | < 50 | < 50 | < 50 | < 50 | < 50 | < 50
5 | CN1CCN(c2ccc(-c3cnc4c(c3)N(Cc3c(F)ccc(F)c3Cl)CCN4)cn2)CC1 | < 50 | < 50 | < 50 | 69 | < 50 | < 50 | < 50 | < 50 | < 50 | < 50 | < 50 | < 50
6 | CN1CCN(c2ccc(-c3cnc4c(c3)N(Cc3cc(F)ccc3F)CCN4)cn2)CC1 | < 50 | < 50 | < 50 | < 50 | < 50 | < 50 | < 50 | < 50 | < 50 | < 50 | < 50 | < 50

Further lines, results first:

Row | inhibition [1] [%] | inhibition [2] [%] | inhibition [3] [%] | inhibition [4] [%] | inhibition [5] [%] | inhibition [6] [%] | inhibition [7] [%] | inhibition [8] [%] | inhibition [9] [%] | inhibition [10] [%] | inhibition [11] [%] | inhibition [12] [%] | Structure (SMILES)
7 | < 50 | < 50 | < 50 | < 50 | – | < 50 | < 50 | < 50 | – | – | < 50 | – | COC1CCN(C(=O)c2ccc(-c3cnc4c(c3)N(Cc3cc(Cl)ccc3C(F)(F)F)CCN4)cc2)CC1
8 | < 50 | < 50 | < 50 | < 50 | – | < 50 | < 50 | < 50 | – | – | < 50 | – | O=C(c1ccc(-c2cnc3c(c2)N(Cc2cc(Cl)ccc2C(F)(F)F)CCN3)cc1)N1CCCCC1
9 | < 50 | < 50 | < 50 | < 50 | – | < 50 | < 50 | < 50 | – | – | < 50 | – | O=C(O)c1ccc(-c2cnc3c(c2)N(Cc2cc(Cl)ccc2C(F)(F)F)CCN3)cc1
10 | < 50 | < 50 | < 50 | 91.9 | 73.2 | < 50 | < 50 | < 50 | – | – | < 50 | – | O=C(c1ccc(-c2cnc3c(c2)N(Cc2cc(Cl)ccc2C(F)(F)F)CCN3)cc1)N1CCC(N2CCCC2)CC1
